Reference: ChEMBL document CHEMBL5724801, “EUbOPEN Chemogenomics Library - Multiplex” (2024)
“And” between values parts separate entries of the source, which are not always exact repeats. Equal entries are not always repeated.

System: U2OS
Assay: Multiplex assay against U2OS
Format: toxicity, cell-based
Details: human
Outline: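 Per cents of healthy-nucleus cells form the tubulin, mitochondrial-mass and membrane-permeability phenotype values. Live cells were stained at seeding with Hoechst33342, BioTracker Green Microtubule Cytoskeleton Dye, MitoTracker Red and Annexin V Alexa Fluor 680. After compound addition they were imaged on a CQ1 microscope at 37°C and 5% CO2, and CellPathfinder machine-learning gating split them into Hoechst high-intensity objects or normal cells, normal cells into healthy, pyknosed or fragmented nuclei, and pyknosed cells into mitotic or apoptotic.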

[1] = 12 h, 1 µM, compound concentration 1 uM
[2] = 12 h, 10 µM, compound concentration 10 uM
[3] = 24 h, 1 µM, compound concentration 1 uM
[4] = 24 h, 10 µM, compound concentration 10 uM
[5] = 48 h, 1 µM, compound concentration 1 uM
[6] = 48 h, 10 µM, compound concentration 10 uM

COCCNc1cc(NC(=O)N2CCCc3cc(CN4CCOCC4=O)c(C=O)nc32)ncc1C#N
Population Apoptotic (%) [1]: 30.77% and 39.13%
Population Fragmented Nuclei (%) [1]: 2.11% and 3.05%
Population Healthy Nuclei (%) [1]: 87.63% and 82.93%
Population Hoechst High Intensity Objects (%) [1]: 0%
Population Membrane Permeable-Phenotype (%) [1]: 0.6% and 5.15%
Population Mitochondria Different-Phenotype (%) [1]: 0% and 8.82%
Population Mitotic Cells (%) [1]: 69.23% and 60.87%
Population Normal (%) [1]: 100%
Population Pyknosed Nuclei (%) [1]: 10.26% and 14.02%
Population Tubulin-Different-Phenotype (%) [1]: 0.6% and 0%
Total Cell Count [1]: 380 and 164
Population Apoptotic (%) [2]: 46.15% and 40%
Population Fragmented Nuclei (%) [2]: 0.86% and 7.8%
Population Healthy Nuclei (%) [2]: 91.64% and 78.01%
Population Hoechst High Intensity Objects (%) [2]: 0%
Population Membrane Permeable-Phenotype (%) [2]: 1.57% and 1.82%
Population Mitochondria Different-Phenotype (%) [2]: 0.31% and 6.36%
Population Mitotic Cells (%) [2]: 53.85% and 60%
Population Normal (%) [2]: 100%
Population Pyknosed Nuclei (%) [2]: 7.49% and 14.18%
Population Tubulin-Different-Phenotype (%) [2]: 1.26% and 0.91%
Total Cell Count [2]: 347 and 141
Population Apoptotic (%) [3]: 29.17% and 39.13%
Population Fragmented Nuclei (%) [3]: 2.21% and 0.97%
Population Healthy Nuclei (%) [3]: 88.93% and 87.92%
Population Hoechst High Intensity Objects (%) [3]: 0%
Population Membrane Permeable-Phenotype (%) [3]: 1.66% and 3.85%
Population Mitochondria Different-Phenotype (%) [3]: 0% and 4.95%
Population Mitotic Cells (%) [3]: 70.83% and 60.87%
Population Normal (%) [3]: 100%
Population Pyknosed Nuclei (%) [3]: 8.86% and 11.11%
Population Tubulin-Different-Phenotype (%) [3]: 1.04% and 0.55%
Total Cell Count [3]: 542 and 207
Population Apoptotic (%) [4]: 54.55% and 40.91%
Population Fragmented Nuclei (%) [4]: 1.52% and 9.32%
Population Healthy Nuclei (%) [4]: 91.34% and 77.02%
Population Hoechst High Intensity Objects (%) [4]: 0%
Population Membrane Permeable-Phenotype (%) [4]: 0.95% and 2.42%
Population Mitochondria Different-Phenotype (%) [4]: 0% and 9.68%
Population Mitotic Cells (%) [4]: 45.45% and 59.09%
Population Normal (%) [4]: 100%
Population Pyknosed Nuclei (%) [4]: 7.14% and 13.66%
Population Tubulin-Different-Phenotype (%) [4]: 0.95% and 1.61%
Total Cell Count [4]: 462 and 161
Population Apoptotic (%) [5]: 32.88% and 50%
Population Fragmented Nuclei (%) [5]: 2.93% and 2.02%
Population Healthy Nuclei (%) [5]: 89.69% and 90.49%
Population Hoechst High Intensity Objects (%) [5]: 0%
Population Membrane Permeable-Phenotype (%) [5]: 1.01% and 2.23%
Population Mitochondria Different-Phenotype (%) [5]: 0.23% and 5.1%
Population Mitotic Cells (%) [5]: 67.12% and 50%
Population Normal (%) [5]: 100%
Population Pyknosed Nuclei (%) [5]: 7.38% and 7.49%
Population Tubulin-Different-Phenotype (%) [5]: 0.56% and 1.27%
Total Cell Count [5]: 989 and 347
Population Apoptotic (%) [6]: 38.46% and 32.14%
Population Fragmented Nuclei (%) [6]: 3.01% and 6.33%
Population Healthy Nuclei (%) [6]: 86.02% and 81.86%
Population Hoechst High Intensity Objects (%) [6]: 0%
Population Membrane Permeable-Phenotype (%) [6]: 1.4% and 3.09%
Population Mitochondria Different-Phenotype (%) [6]: 0.14% and 6.19%
Population Mitotic Cells (%) [6]: 61.54% and 67.86%
Population Normal (%) [6]: 100%
Population Pyknosed Nuclei (%) [6]: 10.96% and 11.81%
Population Tubulin-Different-Phenotype (%) [6]: 1.68% and 1.03%

CC(C)C[C@H](NC(=O)c1cc2ccccc2s1)C(=O)N1CCN(C(=O)[C@H](CO)NS(=O)(=O)c2ccc(Cl)cc2Cl)CC1
Population Apoptotic (%) [1]: 71.76% and 81.82%
Population Fragmented Nuclei (%) [1]: 5.1% and 6.74%
Population Healthy Nuclei (%) [1]: 61.48% and 56.18%
Population Hoechst High Intensity Objects (%) [1]: 0%
Population Membrane Permeable-Phenotype (%) [1]: 5.39% and 4%
Population Mitotic Cells (%) [1]: 28.24% and 18.18%
Population Normal (%) [1]: 100%
Population Pyknosed Nuclei (%) [1]: 33.42% and 37.08%
Population Tubulin-Different-Phenotype (%) [1]: 4.56% and 4%
Population Apoptotic (%) [2]: 55.1% and 50.79%
Population Fragmented Nuclei (%) [2]: 2% and 2.9%
Population Healthy Nuclei (%) [2]: 65.33% and 51.45%
Population Hoechst High Intensity Objects (%) [2]: 0%
Population Membrane Permeable-Phenotype (%) [2]: 69.39% and 39.44%
Population Mitochondria Different-Phenotype (%) [2]: 30.61% and 87.32%
Population Mitotic Cells (%) [2]: 44.9% and 49.21%
Population Normal (%) [2]: 100%
Population Pyknosed Nuclei (%) [2]: 32.67% and 45.65%
Population Tubulin-Different-Phenotype (%) [2]: 98.47% and 95.77%
Total Cell Count [2]: 300 and 138
Population Apoptotic (%) [3]: 71.76% and 90.91%
Population Fragmented Nuclei (%) [3]: 4.78% and 1.14%
Population Healthy Nuclei (%) [3]: 65.38% and 61.36%
Population Hoechst High Intensity Objects (%) [3]: 0%
Population Membrane Permeable-Phenotype (%) [3]: 4.18% and 5.56%
Population Normal (%) [3]: 100%
Population Pyknosed Nuclei (%) [3]: 29.84% and 37.5%
Population Tubulin-Different-Phenotype (%) [3]: 4.88% and 3.7%
Population Apoptotic (%) [4]: 65.59% and 62.96%
Population Fragmented Nuclei (%) [4]: 2.48% and 4.41%
Population Healthy Nuclei (%) [4]: 64.54% and 55.88%
Population Hoechst High Intensity Objects (%) [4]: 0%
Population Membrane Permeable-Phenotype (%) [4]: 34.07% and 32.89%
Population Mitochondria Different-Phenotype (%) [4]: 52.75% and 88.16%
Population Mitotic Cells (%) [4]: 34.41% and 37.04%
Population Normal (%) [4]: 100%
Population Pyknosed Nuclei (%) [4]: 32.98% and 39.71%
Population Tubulin-Different-Phenotype (%) [4]: 95.6% and 81.58%
Total Cell Count [4]: 282 and 136
Population Apoptotic (%) [5]: 77.39% and 79.17%
Population Fragmented Nuclei (%) [5]: 3.97% and 6.03%
Population Healthy Nuclei (%) [5]: 79.75% and 73.28%
Population Hoechst High Intensity Objects (%) [5]: 0%
Population Membrane Permeable-Phenotype (%) [5]: 5.15% and 10.59%
Population Mitotic Cells (%) [5]: 22.61% and 20.83%
Population Normal (%) [5]: 100%
Population Pyknosed Nuclei (%) [5]: 16.29% and 20.69%
Population Tubulin-Different-Phenotype (%) [5]: 5.51% and 4.71%
Population Apoptotic (%) [6]: 78.7% and 70%
Population Fragmented Nuclei (%) [6]: 3.93% and 4.11%
Population Healthy Nuclei (%) [6]: 63.44% and 54.79%
Population Hoechst High Intensity Objects (%) [6]: 0%
Population Membrane Permeable-Phenotype (%) [6]: 29.05% and 32.5%
Population Mitochondria Different-Phenotype (%) [6]: 43.33% and 62.5%
Population Mitotic Cells (%) [6]: 21.3% and 30%
Population Normal (%) [6]: 100%
Population Pyknosed Nuclei (%) [6]: 32.63% and 41.1%
Population Tubulin-Different-Phenotype (%) [6]: 92.38% and 80%
Total Cell Count [6]: 331 and 146

Cl.Clc1cc2cc(c1)-c1cnn3ccc(nc13)NCCOCCO2
Population Fragmented Nuclei (%) [1]: 3.05% and 2.1%
Population Healthy Nuclei (%) [1]: 88.09% and 86.01%
Population Hoechst High Intensity Objects (%) [1]: 0%
Population Membrane Permeable-Phenotype (%) [1]: 0.94% and 0.81%
Population Mitochondria Different-Phenotype (%) [1]: 0% and 8.94%
Population Mitotic Cells (%) [1]: 56.25% and 94.12%
Population Normal (%) [1]: 100%
Population Pyknosed Nuclei (%) [1]: 8.86% and 11.89%
Population Tubulin-Different-Phenotype (%) [1]: 0.94% and 0%
Total Cell Count [1]: 361 and 143
Population Apoptotic (%) [2]: 35.21% and 35.71%
Population Fragmented Nuclei (%) [2]: 3.56% and 1.13%
Population Healthy Nuclei (%) [2]: 82.38% and 83.05%
Population Hoechst High Intensity Objects (%) [2]: 0%
Population Membrane Permeable-Phenotype (%) [2]: 0.96% and 3.4%
Population Mitotic Cells (%) [2]: 64.79% and 64.29%
Population Normal (%) [2]: 100%
Population Pyknosed Nuclei (%) [2]: 14.06% and 15.82%
Population Tubulin-Different-Phenotype (%) [2]: 2.16% and 1.36%
Total Cell Count [2]: 505 and 177
Population Apoptotic (%) [3]: 43.75% and 57.89%
Population Fragmented Nuclei (%) [3]: 2.2% and 1.09%
Population Healthy Nuclei (%) [3]: 88.2% and 88.52%
Population Hoechst High Intensity Objects (%) [3]: 0%
Population Membrane Permeable-Phenotype (%) [3]: 0.68% and 3.09%
Population Mitochondria Different-Phenotype (%) [3]: 0% and 5.56%
Population Mitotic Cells (%) [3]: 56.25% and 42.11%
Population Normal (%) [3]: 100%
Population Pyknosed Nuclei (%) [3]: 9.6% and 10.38%
Population Tubulin-Different-Phenotype (%) [3]: 0.45% and 0%
Total Cell Count [3]: 500 and 183
Population Apoptotic (%) [4]: 55.41% and 45%
Population Fragmented Nuclei (%) [4]: 1.48% and 2.62%
Population Healthy Nuclei (%) [4]: 86.37% and 79.91%
Population Hoechst High Intensity Objects (%) [4]: 0.16% and 0%
Population Membrane Permeable-Phenotype (%) [4]: 0.19% and 2.73%
Population Mitochondria Different-Phenotype (%) [4]: 0% and 4.37%
Population Mitotic Cells (%) [4]: 44.59% and 55%
Population Normal (%) [4]: 99.84% and 100%
Population Pyknosed Nuclei (%) [4]: 12.15% and 17.47%
Population Tubulin-Different-Phenotype (%) [4]: 1.33% and 2.73%
Total Cell Count [4]: 610 and 229
Population Apoptotic (%) [5]: 47.73% and 42.42%
Population Fragmented Nuclei (%) [5]: 3.1% and 2.92%
Population Healthy Nuclei (%) [5]: 87.5% and 86.36%
Population Hoechst High Intensity Objects (%) [5]: 0%
Population Membrane Permeable-Phenotype (%) [5]: 0.98% and 3.01%
Population Mitochondria Different-Phenotype (%) [5]: 0% and 3.01%
Population Mitotic Cells (%) [5]: 52.27% and 57.58%
Population Normal (%) [5]: 100%
Population Pyknosed Nuclei (%) [5]: 9.4% and 10.71%
Population Tubulin-Different-Phenotype (%) [5]: 0.85% and 1.5%
Population Apoptotic (%) [6]: 53.64% and 54.72%
Population Fragmented Nuclei (%) [6]: 3.97% and 2.37%
Population Healthy Nuclei (%) [6]: 81.76% and 83.68%
Population Hoechst High Intensity Objects (%) [6]: 0.19% and 0%
Population Membrane Permeable-Phenotype (%) [6]: 1.39% and 4.4%
Population Mitochondria Different-Phenotype (%) [6]: 0.46% and 3.77%
Population Mitotic Cells (%) [6]: 46.36% and 45.28%
Population Normal (%) [6]: 99.81% and 100%
Population Pyknosed Nuclei (%) [6]: 14.27% and 13.95%
Population Tubulin-Different-Phenotype (%) [6]: 2.43% and 3.46%
Total Cell Count [6]: 1060 and 380
